From PubChem BioAssay AID2369 (The Scripps Research Institute Molecular Screening Center, 2010) come the findings set out here.

Each structure is given as a SMILES string. The source made the active and inactive calls. How the calls were made is not given here.

Chain of Protein phosphatase methylesterase 1 (Mus musculus) (Q8BVQ5 whole entry, looked up): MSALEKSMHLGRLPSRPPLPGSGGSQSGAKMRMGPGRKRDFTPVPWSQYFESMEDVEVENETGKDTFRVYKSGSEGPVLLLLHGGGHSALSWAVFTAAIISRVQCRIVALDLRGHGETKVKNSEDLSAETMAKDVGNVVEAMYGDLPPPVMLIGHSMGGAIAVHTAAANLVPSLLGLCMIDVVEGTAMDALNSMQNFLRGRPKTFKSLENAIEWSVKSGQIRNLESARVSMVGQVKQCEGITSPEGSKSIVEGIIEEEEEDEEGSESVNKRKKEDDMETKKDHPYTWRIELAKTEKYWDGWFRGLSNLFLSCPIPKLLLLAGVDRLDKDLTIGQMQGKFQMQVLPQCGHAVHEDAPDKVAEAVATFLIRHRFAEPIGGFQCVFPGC

In the test the target is Protein phosphatase methylesterase 1 (Mus musculus) (UniProt Q8BVQ5). Description: endogenous mouse PME-1 inhibition by ABPP, late-stage follow-up, orthogonal assay for PME-1 inhibitor project, cell lysate, mouse brain cytosol, FP-rhodamine, in-gel fluorescence (AID 2369). As to conditions: band fluorescence, at 20 µM, active compounds read high. The essentials: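 Material: Native PME-1, mouse brain cytosol | Quantity: Cytosol, 2 mg/mL | Also added: Fluorophosphonate-rhodamine activity probe at 75 nM | Doses: Single compound dose of 20 µM | Timing: 30 min compound pre-incubation (25 °C), 45 min probe | Technique: Gel fluorescence scan | Measure: % inhibition from band density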
In general, inhibition refers to the percentage by which the read-out fell short of the control. In the case of `COC(=O)c1[nH]c2ccccc2c1/C=C(\C#N)S(C)(=O)=O`, the inhibition is 0% (inactive).

On to `N#C/C(=C\c1cccn1S(=O)(=O)c1cccc(C#N)c1)S(=O)(=O)c1ccc(Cl)cc1`, for which the inhibition is 85%.

As for `COc1cccc(S(=O)(=O)n2cccc2/C=C(\C#N)S(=O)(=O)c2ccc(F)cc2)c1`, the inhibition was 60% (inactive).

`N#C/C(=C\c1cccn1S(=O)(=O)c1cccc(OC(F)(F)F)c1)S(=O)(=O)c1ccc(F)cc1`: the inhibition is 75%.

In the case of `CS(=O)(=O)/C(C#N)=C/c1cn(Cc2cnc(Cl)s2)c2ccccc12`, the inhibition is 0% (inactive).

Turning to `Cc1cc(C)n(-c2ccc(-n3cccc3/C=C(/C#N)S(=O)(=O)c3ccccc3)cc2)n1`, the inhibition was 0% (inactive).

As for `N#C/C(=C\c1cccn1S(=O)(=O)c1cccc([N+](=O)[O-])c1)S(=O)(=O)c1ccc(F)cc1`, the inhibition is 90%.

On to `N#C/C(=C\c1cccn1-c1cc(Cl)cc(Cl)c1)S(=O)(=O)c1ccccc1`, for which the inhibition was 0% (inactive).

With `N#C/C(=C\c1cccn1S(=O)(=O)c1cccc(C#N)c1)S(=O)(=O)c1ccc(Br)cc1`, the inhibition was 70%.

Turning to `CS(=O)(=O)/C(C#N)=C\c1cnc(S(=O)(=O)c2ccccc2)s1`, the inhibition was 0% (inactive).

For `CCSc1ncc(/C=C(/C#N)S(C)(=O)=O)n1C`, the inhibition was 0% (inactive).

For `N#C/C(=C\c1cccn1-c1ccc(OC(F)(F)F)cc1)S(=O)(=O)c1ccccc1`, the inhibition was 0% (inactive).

`N#C/C(=C\c1cccn1-c1ccc(Cl)cc1)S(=O)(=O)c1ccccc1`: the inhibition was 0% (inactive).

As for `CS(=O)(=O)/C(C#N)=C\c1ccc(-n2cc(/C=C(/C#N)S(C)(=O)=O)c3ccccc32)cc1`, the inhibition was 0% (inactive).

For the compound `N#C/C(=C\c1cccn1S(=O)(=O)c1cccc(C(=O)O)c1)S(=O)(=O)c1ccc(F)cc1`, the inhibition is 60% (inactive).

As for `Cc1cc(C)n(-c2ccc(-n3cccc3/C=C(\C#N)S(C)(=O)=O)cc2)n1`, the inhibition was 0% (inactive).

Consider `Cc1ccc(-c2nc3sccn3c2/C=C(\C#N)S(C)(=O)=O)cc1`, for which the inhibition was 0% (inactive).

For the compound `N#C/C(=C\c1cccn1S(=O)(=O)c1cccc(Cl)c1)S(=O)(=O)c1ccc(F)cc1`, the inhibition was 80%.

For `COc1ccc2[nH]c(/C=C(\C#N)S(C)(=O)=O)cc2c1`, the inhibition was 0% (inactive).

With `CS(=O)(=O)/C(C#N)=C/c1cccn1-c1ccc(C(F)(F)F)cc1`, the inhibition is 0% (inactive).

Regarding `CS(=O)(=O)/C(C#N)=C/c1cccn1-c1ccc(OC(F)(F)F)cc1`, the inhibition was 0% (inactive).

Take `Cc1ccc(-n2cccc2/C=C(\C#N)S(C)(=O)=O)c([N+](=O)[O-])c1`: the inhibition is 0% (inactive).

Consider `Cc1cc(C)c(/C=C(\C#N)S(=O)(=O)c2ccccc2)[nH]1`, for which the inhibition is 0% (inactive).
